Drawing on ChEMBL document CHEMBL4368893, “2,2-Dimethyl-3,4-dihydro-2H-1,4-benzoxazines as isosteres of 2,2-dimethylchromans acting as inhibitors of insulin release and vascular smooth muscle relaxants” (Medchemcomm, 2019), this text covers EC50 and Activity for eight compounds.

For assay [1], the system named is Thoracic aorta. The assay is described as follows: Myorelaxant activity in rat thoracic aortic rings assessed as relaxation of 30 mM KCl-induced contraction by force-displacement transducer based assay relative to KCl. The class given is functional, tissue-based. In outline:
(§1)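 Aortic rings from adult fed Wistar rats. Kept at 37 °C in oxygenated medium (95% O2/5% CO2) and equilibrated 60 min. Contraction raised with 30 or 80 mM KCl and recorded isometrically by force transducer. Drug added cumulatively, up to maximal relaxation or 200 µM. Response expressed as % of KCl contraction; EC50 from concentration–response curves, mean ± SEM (n).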

Assay [2] is described as follows: Inhibition of glucose-induced insulin release in rat pancreatic islets assessed as residual insulin secretion at 1 uM incubated for 90 mins incubated in presence of 16.7 mM glucose by radioimmunology assay. Type of assay: functional. In outline:
(§2)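 Islets isolated from adult fed Wistar rats by collagenase digestion, used fresh. Groups of 10 islets pre-incubated 30 min at 37 °C in bicarbonate salt medium with 2.8 mM glucose and 0.5% albumin, gassed O2/CO2 95:5. Then 90 min at 37 °C with 16.7 mM glucose plus compound. Insulin by RIA against rat insulin standard. Output is % of control secretion, mean ± SEM (n).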

Assay [3] is described as follows: Inhibition of glucose-induced insulin release in rat pancreatic islets assessed as residual insulin secretion at 10 uM incubated for 90 mins incubated in presence of 16.7 mM glucose by radioimmunology assay. The class given is functional. The gist of the method:
as §2

The subject of assay [4] is Thoracic aorta. The assay is described as follows: Myorelaxant activity in rat thoracic aortic rings assessed as relaxation of 80 mM KCl-induced contraction by force-displacement transducer based assay relative to KCl. Type of assay: functional, tissue-based. The gist of the method: as §1
Assay [5] has as its system Thoracic aorta. Briefly: Myorelaxant activity in rat thoracic aortic rings assessed as relaxation of 30 mM KCl-induced contraction in presence of 10 uM K-ATP channel blocker glibenclamide by force-displacement transducer based assay relative to KCl. The class given is functional, tissue-based. The gist of the method: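 Wistar rat aortic rings in oxygenated medium at 37 °C, equilibrated 60 min, with 10 µM glibenclamide present throughout. Precontracted with 30 mM KCl; isometric tension recorded by transducer. Cumulative drug addition to maximal relaxation or 200 µM. Tension expressed as % of KCl response; EC50 (50% inhibition of plateau) from concentration–response curves.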

As usually defined, the EC50 is the midpoint of the concentration-response curve.

Molecules are shown by their SMILES.

For `CC1(C)CN(NC(=O)Nc2ccc(Cl)cc2)c2cc(Cl)ccc2O1`, the EC50 with Thoracic aorta [1] came to 13.3 µM. The Activity in assay [2] is on record as 89.5%; in assay [3], 56.2%.
For `CC1(C)CN(NC(=O)Nc2cccc(Cl)c2)c2cc(Cl)ccc2O1` the same measures were 9.9 µM, 92.5% and 46%.
As to `CC1(C)CN(NC(=S)Nc2ccc(C#N)cc2)c2cc(Cl)ccc2O1`, the EC50 with Thoracic aorta [1] was over 30 µM. The figures for the Activity in assay [2] and in assay [3] were 73.3% and 10.8%, respectively.
As for `CC1(C)CN(NC(=O)Nc2ccc(C#N)cc2)c2cc(Cl)ccc2O1`, the EC50 in the assay on Thoracic aorta [1] is 3.7 µM. For the same compound, the Activity in assay [2] worked out at 79%; in assay [3] it was 43.1%.
On to `CC1(C)CN(NC(=O)Nc2cccc(C#N)c2)c2cc(Cl)ccc2O1`, for which the EC50 was 5 µM with Thoracic aorta [4], 1.9 to 3.1 µM in the assay with Thoracic aorta [1] and 3.9 µM in the assay with Thoracic aorta [5]. The figures for the Activity in assay [2] and in assay [3] were 79.5% and 35.7%, respectively.
Regarding `CC1(C)CN(NC(=S)Nc2cccc(Cl)c2)c2cc(Cl)ccc2O1`, the EC50 with Thoracic aorta [1] is over 30 µM. In addition, the Activity in assay [3] turned out to be 71.8%.
In the case of `CC1(C)CN(NC(=S)Nc2cccc(C#N)c2)c2cc(Cl)ccc2O1`, the 50% effective concentration (EC50) with Thoracic aorta [1] is over 30 µM. In addition, the figures for the Activity in assay [2] and in assay [3] were 83.1% and 27%, respectively.
On to `CC1(C)CN(NC(=S)Nc2ccc(Cl)cc2)c2cc(Cl)ccc2O1`, for which the EC50 with Thoracic aorta [1] was over 30 µM. For the same compound, in assay [3], the Activity is reported as 81.4%.
